Measurements reported in ChEMBL document CHEMBL4689842, “EUbOPEN Chemogenomics Library wave 1” (2021).

Tested on: U2OS
Assay: Multiplex assay against U2OS
Type: toxicity, cell-based
Conditions: human
Summary of the method: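 Imaging took place on a CQ1 microscope at 37°C and 5% CO2 once compound had been added to live cells stained at seeding with Hoechst33342, BioTracker Green Microtubule Cytoskeleton Dye, MitoTracker Red and Annexin V Alexa Fluor 680. CellPathfinder machine-learning gating classed cells as Hoechst high-intensity objects or normal cells, classed normal cells as having healthy, pyknosed or fragmented nuclei, and classed pyknosed cells as mitotic or apoptotic. Tubulin, mitochondrial-mass and membrane-permeability phenotypes are per cents of the healthy-nucleus cells.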

[1] = 12 h, 1 µM, compound concentration 1 uM, replicate 1
[2] = 12 h, 1 µM, compound concentration 1 uM, replicate 2
[3] = 12 h, 10 µM, compound concentration 10 uM, replicate 1
[4] = 12 h, 10 µM, compound concentration 10 uM, replicate 2
[5] = 24 h, 1 µM, compound concentration 1 uM, replicate 1
[6] = 24 h, 1 µM, compound concentration 1 uM, replicate 2
[7] = 24 h, 10 µM, compound concentration 10 uM, replicate 1
[8] = 24 h, 10 µM, compound concentration 10 uM, replicate 2
[9] = 48 h, 1 µM, compound concentration 1 uM, replicate 1
[10] = 48 h, 1 µM, compound concentration 1 uM, replicate 2
[11] = 48 h, 10 µM, compound concentration 10 uM, replicate 1
[12] = 48 h, 10 µM, compound concentration 10 uM, replicate 2

SMILES: O=C1N/C(=N/c2ccccc2F)S/C1=C\c1ccc(C(=O)O)cc1
- Population Apoptotic (%) [1]: 33%
- Population Fragmented Nuclei (%) [1]: 8%
- Population Healthy Nuclei (%) [1]: 85%
- Population Hoechst High Intensity Objects (%) [1]: 9%
- Population Membrane Permeable-Phenotype (%) [1]: 6%
- Population Mitochondria Different-Phenotype (%) [1]: 10%
- Population Mitotic Cells (%) [1]: 66%
- Population Normal (%) [1]: 90%
- Population Pyknosed Nuclei (%) [1]: 5%
- Population Tubulin-Different-Phenotype (%) [1]: 7%
- Total Cell Count [1]: 130
- Population Apoptotic (%) [2]: 0%
- Population Fragmented Nuclei (%) [2]: 3%
- Population Healthy Nuclei (%) [2]: 92%
- Population Hoechst High Intensity Objects (%) [2]: 8%
- Population Mitochondria Different-Phenotype (%) [2]: 16%
- Population Mitotic Cells (%) [2]: 100%
- Population Normal (%) [2]: 91%
- Population Pyknosed Nuclei (%) [2]: 3%
- Population Tubulin-Different-Phenotype (%) [2]: 24%
- Total Cell Count [2]: 66
- Population Apoptotic (%) [3]: 25%
- Population Fragmented Nuclei (%) [3]: 8%
- Population Healthy Nuclei (%) [3]: 82%
- Population Hoechst High Intensity Objects (%) [3]: 5%
- Population Membrane Permeable-Phenotype (%) [3]: 6%
- Population Mitochondria Different-Phenotype (%) [3]: 15%
- Population Mitotic Cells (%) [3]: 75%
- Population Normal (%) [3]: 94%
- Population Pyknosed Nuclei (%) [3]: 8%
- Population Tubulin-Different-Phenotype (%) [3]: 8%
- Total Cell Count [3]: 175
- Population Apoptotic (%) [4]: 44%
- Population Fragmented Nuclei (%) [4]: 4%
- Population Healthy Nuclei (%) [4]: 81%
- Population Hoechst High Intensity Objects (%) [4]: 8%
- Population Membrane Permeable-Phenotype (%) [4]: 1%
- Population Mitochondria Different-Phenotype (%) [4]: 9%
- Population Mitotic Cells (%) [4]: 55%
- Population Normal (%) [4]: 91%
- Population Pyknosed Nuclei (%) [4]: 14%
- Population Tubulin-Different-Phenotype (%) [4]: 9%
- Total Cell Count [4]: 59
- Population Apoptotic (%) [5]: 33%
- Population Fragmented Nuclei (%) [5]: 9%
- Population Healthy Nuclei (%) [5]: 81%
- Population Membrane Permeable-Phenotype (%) [5]: 4%
- Population Mitochondria Different-Phenotype (%) [5]: 6%
- Population Mitotic Cells (%) [5]: 66%
- Population Pyknosed Nuclei (%) [5]: 8%
- Population Tubulin-Different-Phenotype (%) [5]: 4%
- Total Cell Count [5]: 131
- Population Apoptotic (%) [6]: 0%
- Population Fragmented Nuclei (%) [6]: 7%
- Population Healthy Nuclei (%) [6]: 85%
- Population Hoechst High Intensity Objects (%) [6]: 5%
- Population Membrane Permeable-Phenotype (%) [6]: 5%
- Population Mitochondria Different-Phenotype (%) [6]: 10%
- Population Mitotic Cells (%) [6]: 100%
- Population Normal (%) [6]: 94%
- Population Pyknosed Nuclei (%) [6]: 7%
- Population Tubulin-Different-Phenotype (%) [6]: 23%
- Total Cell Count [6]: 69
- Population Apoptotic (%) [7]: 20%
- Population Fragmented Nuclei (%) [7]: 6%
- Population Healthy Nuclei (%) [7]: 85%
- Population Hoechst High Intensity Objects (%) [7]: 3%
- Population Membrane Permeable-Phenotype (%) [7]: 4%
- Population Mitochondria Different-Phenotype (%) [7]: 10%
- Population Mitotic Cells (%) [7]: 80%
- Population Normal (%) [7]: 96%
- Population Pyknosed Nuclei (%) [7]: 8%
- Population Tubulin-Different-Phenotype (%) [7]: 5%
- Total Cell Count [7]: 234
- Population Apoptotic (%) [8]: 60%
- Population Fragmented Nuclei (%) [8]: 5%
- Population Healthy Nuclei (%) [8]: 88%
- Population Hoechst High Intensity Objects (%) [8]: 5%
- Population Membrane Permeable-Phenotype (%) [8]: 2%
- Population Mitochondria Different-Phenotype (%) [8]: 6%
- Population Mitotic Cells (%) [8]: 40%
- Population Normal (%) [8]: 94%
- Population Pyknosed Nuclei (%) [8]: 5%
- Population Tubulin-Different-Phenotype (%) [8]: 16%
- Total Cell Count [8]: 73
- Population Apoptotic (%) [9]: 27%
- Population Healthy Nuclei (%) [9]: 86%
- Population Hoechst High Intensity Objects (%) [9]: 1%
- Population Membrane Permeable-Phenotype (%) [9]: 1%
- Population Mitochondria Different-Phenotype (%) [9]: 14%
- Population Mitotic Cells (%) [9]: 72%
- Population Normal (%) [9]: 98%
- Population Pyknosed Nuclei (%) [9]: 6%
- Population Tubulin-Different-Phenotype (%) [9]: 6%
- Total Cell Count [9]: 134
- Population Apoptotic (%) [10]: 0%
- Population Fragmented Nuclei (%) [10]: 6%
- Population Healthy Nuclei (%) [10]: 92%
- Population Hoechst High Intensity Objects (%) [10]: 5%
- Population Membrane Permeable-Phenotype (%) [10]: 7%
- Population Mitochondria Different-Phenotype (%) [10]: 16%
- Population Mitotic Cells (%) [10]: 100%
- Population Normal (%) [10]: 94%
- Population Pyknosed Nuclei (%) [10]: 1%
- Population Tubulin-Different-Phenotype (%) [10]: 23%
- Total Cell Count [10]: 76
- Population Apoptotic (%) [11]: 21%
- Population Healthy Nuclei (%) [11]: 90%
- Population Membrane Permeable-Phenotype (%) [11]: 2%
- Population Mitochondria Different-Phenotype (%) [11]: 14%
- Population Mitotic Cells (%) [11]: 78%
- Population Pyknosed Nuclei (%) [11]: 5%
- Population Tubulin-Different-Phenotype (%) [11]: 5%
- Total Cell Count [11]: 338
- Population Apoptotic (%) [12]: 22%
- Population Fragmented Nuclei (%) [12]: 4%
- Population Healthy Nuclei (%) [12]: 83%
- Population Hoechst High Intensity Objects (%) [12]: 2%
- Population Membrane Permeable-Phenotype (%) [12]: 6%
- Population Mitochondria Different-Phenotype (%) [12]: 9%
- Population Mitotic Cells (%) [12]: 77%
- Population Normal (%) [12]: 97%
- Population Pyknosed Nuclei (%) [12]: 12%
- Population Tubulin-Different-Phenotype (%) [12]: 22%
- Total Cell Count [12]: 105
